# Cneo AK release – causes C. neoformans cell lysis | adenylate kinase release luminescence, 4 h; normalised: neutral wells 0, clomiphene wells 100 | lysis activity, % at 15 µM | 0.2% of 360,000 active | AID 651654;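 active means mean lysis activity across replicates of at least 80%, whatever share of replicates individually reach that level; inactive means mean lysis activity below 80%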
#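 Assay system: C. neoformans cells. Amount: yeast cell density of 5 × 10^6 cells/mL. Technique: AK luminescence. Buffer or medium: YPD. Times: static 4 h at 37 °C with compound, 1 h detection. Dosing: single-point compound dose. Read-out: lysis from increased AK signal.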
# DENV2 CPE – inhibitors of DENV2 cytopathic effect; CPE inhibition, % at 9.99 µM; 1.7% of 350,000 active; DENV2-infected cells, cytopathic effect rescue, plate reader; in the data active means CPE inhibition above about 20%, passing the limit was not always enough; inconclusive means no clear call, values can overlap the other calls; tested in BHK-21 cells;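 further: 0% = median of neutral control wells and 100% = median of positive control wells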
# PDI turbidity – inhibitors of human protein disulfide isomerase | P07237 | PDI insulin aggregation turbidity, A650, 90 min | inhibition, % at 10 µM | 0.052% of 350,000 active | AID 588391;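 active means mean inhibition across replicates of 30% or more, whatever share of single replicates reach that level; inconclusive means mean inhibition below 30% while every single replicate reaches 30%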
# Target sequence (P07237 whole entry, looked up): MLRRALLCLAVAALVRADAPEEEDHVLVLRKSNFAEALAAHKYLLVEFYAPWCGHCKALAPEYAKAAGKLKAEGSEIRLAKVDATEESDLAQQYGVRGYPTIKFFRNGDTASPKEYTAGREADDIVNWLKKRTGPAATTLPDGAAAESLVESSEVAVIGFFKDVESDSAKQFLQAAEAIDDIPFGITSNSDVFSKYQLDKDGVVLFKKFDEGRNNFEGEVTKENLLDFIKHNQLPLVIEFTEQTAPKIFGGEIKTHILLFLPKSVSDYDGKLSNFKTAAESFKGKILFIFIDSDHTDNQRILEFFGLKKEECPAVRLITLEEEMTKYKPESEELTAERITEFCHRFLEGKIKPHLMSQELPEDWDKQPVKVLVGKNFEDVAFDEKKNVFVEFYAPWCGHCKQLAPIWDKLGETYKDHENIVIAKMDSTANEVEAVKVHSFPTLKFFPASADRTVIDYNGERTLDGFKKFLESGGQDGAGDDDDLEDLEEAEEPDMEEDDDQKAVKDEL
# Statin myotox sup – suppressors of simvastatin-induced myotoxicity in C2C12 myotubes; ATP luminescence, 48 h; scaled: DMSO 0, geranylgeraniol control 100; rescue of ATP level, % at 7.49 µM; AID 602340; 0.78% of 330,000 active;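 active means mean ATP rescue above about 67%, or every replicate alone reaching that limit, limit read from the data, passing the limit was not always enough; inconclusive means no clear call, values can overlap the other calls; inactive means mean under the limit and some replicate under it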;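 further: myotubes were challenged with 10 µM simvastatin during compound exposure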
# CFTR F508del cor – correctors of CFTR F508del function in bronchial epithelial cells | CFBE cells, YFP halide quenching; stimulated with forskolin plus potentiator P3; % fluorescence drop versus neutral controls | activity (quench increase), % at 7.58 µM | 0.36% of 350,000 active | AID 720511;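 active means mean added fluorescence quench of at least 8% versus neutral control, with both replicates also reaching 8%; inconclusive means only one of the mean or replicate conditions met; inactive means mean below 8% and not both replicates reaching 8%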;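 further: cells transiently co-express mutant CFTR-F508del with the halide-sensitive YFP; corrector assay measuring rescue of mutant channel to the surface after 24 h compound exposure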
# ERp5 inh – blocks human ERp5 reductase activity on insulin. 0.05% of 350,000 active. inhibition, % at 9.99 µM. Q15084. ERp5 insulin aggregation, absorbance 650 nm, 90 min;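 active means mean replicate inhibition above about 25%, with every replicate also reaching it, limit read from the data, passing the limit was not always enough; inconclusive means only one of those two criteria met; inactive means neither criterion met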
# * hit, by the source's call; ? = inconclusive; . = no result given; ! = not active in a repeat. Shown are actives, neighbours in structure and some others; about 2.3% of the full set was active somewhere.
SMILES,Cneo AK release,DENV2 CPE,PDI turbidity,Statin myotox sup,CFTR F508del cor,ERp5 inh
CCO[C@@H]1OC(C(=O)NC2CC2)=C[C@H](c2ccc(C(F)(F)F)cc2)[C@H]1CCCO,-7,12,-4,-7,-1,8
CN(c1ccc(OCCOc2ccccc2Cl)cc1)S(=O)(=O)c1ccccc1,0,?,13,-26,8.1*,-3
Cc1ccc(S(=O)(=O)N(C)C[C@@H]2Oc3ccc(NS(=O)(=O)c4ccccc4)cc3C(=O)N([C@@H](C)CO)C[C@H]2C)cc1,-1,13,.,.,-2,-2
CS(=O)(=O)N(CCc1ccccc1)CC(N)=O,1,.,-2,102*,.,.
C[C@H](CO)N1C[C@H](C)[C@@H](CN(C)C(=O)C2CCCCC2)OCCCC[C@H](C)Oc2ccc(NS(=O)(=O)c3ccccc3)cc2C1=O,-1,1,.,31,-2,3
COc1ccc(-c2ccc([C@H]3[C@H](CO)N4CCCCN(C(=O)c5ccc(F)cc5)C[C@@H]34)cc2)cc1,48,.,.,.,-1,0
CCOc1ccc(NC(=S)NC(C)C(c2ccccc2)N2CCN(C)CC2)cc1 (stereo not drawn),.,4,4,.,0,-2
O=C(N[C@H]1CC[C@@H](CCNS(=O)(=O)c2ccc(Cl)cc2)O[C@@H]1CO)c1ccccn1,38,53*,.,-2,0,-1
C[C@@H]1CCCCO[C@H](CN(C)Cc2ccc3c(c2)OCO3)[C@@H](C)CN([C@@H](C)CO)C(=O)c2cc(N(C)C)ccc2O1,.,.,.,15,-3,.
Cc1ccc(S(=O)(=O)Nc2ccc3c(c2)C(=O)N([C@H](C)CO)C[C@@H](C)[C@H](CN(C)Cc2ccc(C(F)(F)F)cc2)OCCCC[C@@H](C)O3)cc1,118*,-28,.,.,3,1
CCOC1=C2CN(S(=O)(=O)c3ccc(C)cc3)[C@H](c3ccccc3)C[C@H]2[C@H]2C(=O)N(c3ccccc3)C(=O)[C@H]2C1,1,49*,.,-10,-1,3
C[C@@H]1CN([C@H](C)CO)S(=O)(=O)c2ccc(C#Cc3ccccn3)cc2O[C@H]1CN(C)Cc1ccccc1,91*,.,.,-26,1,-2
CN(C)c1ccc(C2C3C(=O)N(c4ccc(C(=O)O)cc4)C(=O)C3ON2c2ccccc2)cc1 (stereo not drawn),-9,.,-1,101*,.,.
C[C@@H]1CCCCO[C@@H](CN(C)C(=O)Nc2ccc(F)cc2)[C@H](C)CN([C@H](C)CO)C(=O)c2cc(NC(=O)C3CCCCC3)ccc2O1,-1,32*,.,.,3,-2
CC1(c2ccc3ccccc3c2)NC(=O)N(CC(=O)O)C1=O (stereo not drawn),.,-2,-2,-4,-1,0
O=C(NCc1nc2ccccc2[nH]1)C1=C[C@H](C2CCCCC2)C[C@H](OCc2ccc(CO)cc2)O1,0,21*!,5,0,-4,-1
CCCC(=O)Nc1ccc2c(c1)C(=O)N(C)C[C@H](OC)[C@@H](C)CN(C(=O)CN(C)C)[C@H](C)CO2,-3,1,.,-2,0,-3
O=C(NCC[C@H]1CC[C@H](NS(=O)(=O)c2ccccc2F)[C@H](CO)O1)c1ccc(F)cc1,14,3,.,-10,1,0
CCCNC(=O)C[C@@H]1CC[C@@H]2[C@@H](COc3ccc(NC(=O)c4ccc(OC)cc4)cc3C(=O)N2C)O1,-2,1,.,7,-3,.
Cc1ccc(S(=O)(=O)NCC[C@H]2CC[C@@H](NC(=O)c3cccc(F)c3)[C@H](CO)O2)cc1,26,?,.,10,0,-9
O=C(CC1NCCNC1=O)OCc1ccccc1 (stereo not drawn),-1,.,1,96*,.,.
C[C@@H]1CCCCO[C@H](CN(C)C(=O)Nc2ccc(C(F)(F)F)cc2)[C@@H](C)CN([C@H](C)CO)C(=O)c2cc(NC(=O)c3ccncc3)ccc2O1,-14,21*!,2,-8,2,6
CC(=O)N(C)C[C@@H]1Oc2cc(Br)ccc2S(=O)(=O)N([C@H](C)CO)C[C@@H]1C,-2,36*!,.,-4,-5,2
CCOC(=O)C1CCN(c2c(C(=O)c3ccccc3)cnc3ccc(Cl)cc23)CC1,0,34*,.,2,-2,1
Cc1nn2c(NCc3ccccn3)cc(C(C)(C)C)nc2c1-c1ccccc1,10,-13,-2,-10,-1,1
SMILES,Cneo AK release,DENV2 CPE,PDI turbidity,Statin myotox sup,CFTR F508del cor,ERp5 inh
C[C@H](CO)N1C[C@H](C)[C@H](CN(C)Cc2ccc(C(=O)O)cc2)Oc2ccc(NC(=O)Cc3ccccc3)cc2C1=O,-3,-3,.,-3,-3,4
O=C(NCc1cccs1)c1cccc(Nc2nc3ccc(Br)cc3[nH]2)c1,1,22*,-7,-12,0,-4
CN1CCN(Cc2nc3ccccc3c(=O)n2Cc2nc(-c3cccc([N+](=O)[O-])c3)cs2)CC1,.,6,14,.,-2,-1
COC(=O)C[C@H]1CC[C@@H]2[C@H](COc3ccc(NC(=O)Nc4cccc(C)c4)cc3C(=O)N2C)O1,-3,-2,.,15,-3,9
Cc1nn(C)cc1NC(=O)c1cc2nc(-c3ccco3)cc(C(F)(F)F)n2n1,3,?,2,-1,-3,-6
CCNc1nc2nonc2nc1NCC,1,.,-2,14,.,.
Cc1ccc(/C=C2/C(=O)ON=C2c2ccccc2)o1,.,42*,8,.,-1,1
O=C(C1CC1)N1CC2(C1)[C@H](c1ccccc1)[C@@H](CO)N2Cc1ccccc1F,.,-1,.,.,7,5
COCC(=O)N(C)C[C@H]1N[C@@](Cc2ccccc2)(C(=O)OC)[C@H]2C(=O)N(C)C(=O)[C@@H]12,-2,0,4,7,4,-2
CSc1ccc(S(=O)(=O)Nc2ccc(F)cc2)cc1,.,.,2,93*,.,.
CCC(=O)N1[C@@H]2c3ccc(C4=CCCC4)c(=O)n3C[C@@H]2[C@@H](CO)[C@@H]1C(=O)Nc1ccccc1,57,-3,.,-3,2,-4
CCCC(CCC(=O)Nc1ccn(-c2ccccc2)n1)C(=O)O (stereo not drawn),.,-4,3,.,-3,-7
O=c1[nH]cnc2scc(-c3ccsc3)c12,-1,.,-10,117*,.,.
C[C@H](CO)N1C[C@H](C)[C@@H](CN(C)Cc2ccc3c(c2)OCO3)Oc2ccc(NC(=O)c3ccncc3)cc2CC1=O,-2,29*,.,12,1,-2
CC1(C)CC(=O)C2=C(C1)c1c(ccc3ccccc13)NC2c1ccc(OCC(=O)O)cc1 (stereo not drawn),3,1,5,3,0,0
CC(C)NC(=O)N1CCCCN2[C@@H](CO)[C@@H](c3ccc(Br)cc3)[C@@H]2C1,-1,68*,.,-3,0,-8
